Experiments:
[1] = test system: FXN expression in patient-derived cells; settings: wide array of patient-derived cells; cited from earlier work
[2] = test system: FXN mRNA in GM15850 cells; assay: Co-treatment of SynGRs with BET-binding ligands, FXN mRNA in GM15850 cells; format: cell-based, human; settings: SynGR1 1 h, then ligand 0.5 μM for 23 h
How it was run: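 Patient-derived GM15850 lymphoblasts in RPMI with 15% FBS; compounds dissolved in DMSO. Test compound (1 mM stock, increasing concentrations) added for 1 h, then pan-BET, BD1- or BD2-selective BET ligand at 0.5 μM for 23 h. RNA purified with DNase treatment; cDNA from 400 ng RNA; SYBR qPCR on 100 ng cDNA with FXN and TBP primers; normalised to 0.1% DMSO control.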

Cc1sc2c(c1C)C(c1ccc(Cl)cc1)=N[C@@H](CC(=O)NCCOCCOCCOCCOCCOCCOCCC(=O)NCCCN(C)CCCNC(=O)CCNC(=O)c1nc(NC(=O)CCNC(=O)c3cc(NC(=O)c4nc(NC(=O)CCNC(=O)c5cc(NC(=O)c6nccn6C)cn5C)cn4C)cn3C)cn1C)c1nnc(C)n1-2 [SynGR1]
FXN protein levels [1]: restoring FXN protein levels

COCc1nc2cnc3cc(-c4c(C)noc4C)c(OC[C@H]4CCNC4)cc3c2n1[C@H](C)c1ccccc1 [GSK778]
effect of co-treatment with BET ligand on FXN expression activity of SynGR1 [2]: further stimulated the activity
